Laboratory results: paper PMC12804367 (ESMO Open, 2025)
Several values for one entry are separate records, joined by “and”; a condition that tells them apart may be missing. Equal values may be shown once. Entries after “also recorded” stand apart in the source; their conditions may differ. Marks after values point to notes of the source that are not given here.

Key:
Plasma pharmacokinetics = format: in vivo, human
Outline: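 Dose-escalation patients had blood drawn predose and 0.5, 1, 2, 3, 4, 6 and 24 h post-dose on cycle 1 day 1, and on cycle 1 day 8 for once-daily dosing only. Plasma parameters came from noncompartmental analysis in patients with evaluable plasma concentration data. Values are geometric means with geometric CV%, plus day 8/day 1 accumulation ratios of Cmax and AUC0-24.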

[1] = Japanese phase I study; cited from earlier work
[2] = system: patients with advanced solid tumors; conditions: all patients; cited from earlier work
kinases = conditions: cited from earlier work
[3] = system: refractory gastrointestinal cancers / advanced solid tumors; conditions: cited from earlier work
[4] = system: patients with advanced or metastatic solid tumors; assay: Safety, tolerability and DLTs; format: in vivo, human; conditions: for Treatment-related AE: decreased appetite / Treatment-related AE: fatigue / Treatment-related AE: hyperglycemia / Treatment-related AE: pruritus / Treatment-related AE: rash: all patients (17)
Outline: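 3 + 3 escalation starting at 16 mg/day once daily or 24 mg/day intermittent (4 days on/3 days off) in 21-day cycles. AEs graded by CTCAE v5.0. DLTs were selected lab abnormalities or AEs at least possibly drug-related during cycle 1, assessed in patients with a DLT or ≥80% of planned doses taken.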

[5] = cycle 1 day 1, 16 mg o.d., individual values (N = 2)
[6] = cycle 1 day 1, 20 mg o.d., N = 6, geometric mean (CV%)
[7] = cycle 1 day 1, 24 mg intermittent, N = 4, geometric mean (CV%)
[8] = cycle 1 day 1, 28 mg intermittent, N = 3, geometric mean (CV%)
[9] = cycle 1 day 8, 16 mg o.d., N = 3, geometric mean (CV%)
[10] = cycle 1 day 8, 20 mg o.d., N = 6, geometric mean (CV%)
[11] = all patients (N = 17), any grade
[12] = all patients (N = 17), grade ≥3
[13] = dose escalation intermittent 24 mg (n = 4)

C[C@]1(O)C[C@@](N)(c2ccc(-c3nc4n(c3-c3ccccc3)COc3ccncc3-4)cc2)C1 [TAS-117]
Total exposure per week, 16 mg o.d. compared with 24-mg intermittent dosing (Plasma pharmacokinetics; 16 mg o.d.): higher total exposure per week | AUC0-24 (Plasma pharmacokinetics; [5]): 180.7 ng·h/mL and 244.3 ng·h/mL | AUC0-last (Plasma pharmacokinetics; [5]): 180.7 ng·h/mL and 244.3 ng·h/mL | Cmax (Plasma pharmacokinetics; [5]): 12.8 ng/mL and 14.5 ng/mL | Tmax (Plasma pharmacokinetics; [5]): 3.05 h and 20.88 h | AUC0-24 (Plasma pharmacokinetics; [6]): 333 (34.7) ng·h/ml | AUC0-last (Plasma pharmacokinetics; [6]): 333 (34.7) ng·h/ml | Cmax (Plasma pharmacokinetics; [6]): 21.5 (29.2) ng/ml | Tmax (Plasma pharmacokinetics; cycle 1 day 1, 20 mg o.d., N = 6, median (range)): 2.06 (1.15-6.42) h | AUC0-24 (Plasma pharmacokinetics; [7]): 412.8 (30.6) ng·h/ml | AUC0-last (Plasma pharmacokinetics; [7]): 290.5 (86) ng·h/ml | Cmax (Plasma pharmacokinetics; [7]): 23.2 (33.9) ng/ml | Tmax (Plasma pharmacokinetics; cycle 1 day 1, 24 mg intermittent, N = 4, median (range)): 2 (1.98-3.65) h | AUC0-last (Plasma pharmacokinetics; [8]): 426.3 (180.7) ng·h/ml | Cmax (Plasma pharmacokinetics; [8]): 48.1 (35.9) ng/ml | Tmax (Plasma pharmacokinetics; cycle 1 day 1, 28 mg intermittent, N = 3, median (range)): 2 (0.92-5.65) h | AUC0-24 (Plasma pharmacokinetics; cycle 1 day 1, 28 mg intermittent, individual values (n = 2)): 754.4 ng·h/mL and 961.1 ng·h/mL | AUC0-last (Plasma pharmacokinetics; [9]): 231.7 (157.2) ng·h/ml | Cmax (Plasma pharmacokinetics; [9]): 33.3 (34.3) ng/ml | Tmax (Plasma pharmacokinetics; cycle 1 day 8, 16 mg o.d., N = 3, median (range)): 4.08 (2-5.5) h | AUC0-24 (Plasma pharmacokinetics; cycle 1 day 8, 16 mg o.d., individual value (n = 1)): 811.3 ^b ng·h/ml | AUC0-24 (Plasma pharmacokinetics; [10]): 924 (54.5) ng·h/ml | AUC0-last (Plasma pharmacokinetics; [10]): 924 (54.5) ng·h/ml | Cmax (Plasma pharmacokinetics; [10]): 60.1 (58.8) ng/ml | Tmax (Plasma pharmacokinetics; cycle 1 day 8, 20 mg o.d., N = 6, median (range)): 2.33 (1.02-5.58) h | Exposure versus dose (Plasma pharmacokinetics; dose range 16-28 mg, cycle 1 day 1 and day 8): generally increased with increasing doses; also recorded: dose-dependent increases | Accumulation of Cmax and AUC0-24 [1]: threefold to fourfold | Tolerability of 24-mg o.d. dose level [2]: intolerable skin toxicities | Off-target inhibition of kinases (kinases): no observed off-target inhibition of kinases | Patients who achieved a partial response ([3]; PIK3CA-mutant ovarian cancer): 1 patient | Antitumor activity and toxicity ([3]; patients with refractory gastrointestinal cancers): limited antitumor activity and manageable toxicity | DLTs ([4]; 16 mg o.d.): no DLTs | Time to resolution of DLT ([4]; 20 mg o.d., grade 3 neutropenic infection, dose not modified): ≤ 6 days | DLT event ([4]; 20 mg o.d., one patient): grade 3 neutropenic infection | DLT event ([4]; 28 mg intermittent dosing, two patients): grade 3 oral mucositis; also recorded: grade 3 stomatitis | Time to resolution of DLT (stomatitis) ([4]; 28 mg intermittent, TAS-117 paused, per patient): ≤ 6 days and ≤ 7 days | Grade ≥3 TRAEs ([4]; 16-mg o.d. dose cohort): 33.3% | TRAEs ([4]; 16-mg o.d. dose cohort): 66.7% | TRAEs reported ([4]; 16-mg o.d. dose level): rash (grade 3) and hyperglycemia (grade 2) | Grade ≥3 TRAEs ([4]; 20-mg o.d. dose cohort): 66.7% | TRAEs ([4]; 20-mg o.d. dose cohort): 100% | Patients with treatment discontinued due to a TRAE ([4]; 20-mg o.d. dose group): 50.0% | Patients with grade ≥3 TRAEs ([4]; 20-mg o.d. dose level, out of six): four | Any-grade TRAEs ([4]; 24-mg intermittent dose group): 50.0% | Grade ≥3 TRAEs ([4]; 24-mg intermittent dose group): 25.0% | Any-grade TRAEs ([4]; 28-mg intermittent dose group): 100.0% | Grade ≥3 TRAEs ([4]; 28-mg intermittent dose group): 66.7% | Patients with any TRAE ([4]; DRC 16 mg o.d. (n = 1)): 0 n (%) | Treatment-related AE: decreased appetite ([4]; all grade): 17.6% | Treatment-related AE: fatigue ([4]; all grade): 35.3% | Treatment-related AE: hyperglycemia ([4]; all grade): 29.4% | Treatment-related AE: pruritus ([4]; all grade): 29.4% | Treatment-related AE: rash ([4]; all grade): 58.8% | Treatment-related AE: decreased appetite ([4]; grade ≥3): 0% | Treatment-related AE: fatigue ([4]; grade ≥3): 1% | Treatment-related AE: hyperglycemia ([4]; grade ≥3): 1% | Treatment-related AE: pruritus ([4]; grade ≥3): 0% | Treatment-related AE: rash ([4]; grade ≥3): 17.6% | Patients with any TRAE [4, 11]: 13 (76.5) n (%) | TRAE: Decreased appetite [4, 11]: 3 (17.6) n (%) | TRAE: Diarrhea [4, 11]: 3 (17.6) n (%) | TRAE: Fatigue [4, 11]: 6 (35.3) n (%) | TRAE: Hyperglycemia [4, 11]: 5 (29.4) n (%) | TRAE: Nausea [4, 11]: 2 (11.8) n (%) | TRAE: Pruritus [4, 11]: 5 (29.4) n (%) | TRAE: Rash [4, 11]: 10 (58.8) n (%) | TRAE: Rash maculopapular [4, 11]: 2 (11.8) n (%) | TRAE: Stomatitis [4, 11]: 3 (17.6) n (%) | Patients with any TRAE [4, 12]: 8 (47.1) n (%) | TRAE: Fatigue [4, 12]: 1 (5.9) n (%) | TRAE: Hyperglycemia [4, 12]: 1 (5.9) n (%) | TRAE: Rash [4, 12]: 3 (17.6) n (%) | TRAE: Rash maculopapular [4, 12]: 2 (11.8) n (%) | TRAE: Stomatitis [4, 12]: 2 (11.8) n (%) | Tolerability ([4]; at the RP2D, 16 mg o.d.): tolerable, with a manageable safety profile; also recorded: tolerable, with a manageable AE profile | Patients with any TRAE [4, 13]: 2 (50.0) n (%) | TRAE: Fatigue [4, 13]: 2 (50.0) n (%) | TRAE: Hyperglycemia [4, 13]: 1 (25.0) n (%) | TRAE: Pruritus [4, 13]: 2 (50.0) n (%)
